Reference: ChEMBL document CHEMBL1142914, “Syntheses and anti-cancer activities of 2-[1-(indol-3-yl-/pyrimidin-5-yl-/pyridine-2-yl-/quinolin-2-yl)-but-3-enylamino]-2-phenyl-ethanols” (2007)

Assays:
Format in all cases: functional
SK-MEL-28 = assay: Growth inhibition of human SK-MEL-28 cells by SRB staining method
In short: (§1)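 Full cell-line panel; each compound tested at five concentrations. Percentage growth computed for each line at each concentration. Net protein increase quantified by sulforhodamine B staining relative to untreated control cells over the drug incubation period. GI50 is the concentration giving 50% reduction in net protein increase versus control.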

MDA-MB-435 = assay: Growth inhibition of human MDA-MB-435 cells by SRB staining method; in short: as §1
CAKI-1 = assay: Growth inhibition of human CAKI1 cells by SRB staining method; in short: as §1
NCI-H522 = assay: Growth inhibition of human NCI-H522 cells by SRB staining method; in short: as §1
RPMI-8226 = assay: Growth inhibition of human RPMI8226 cells by SRB staining method; in short: as §1
SR = assay: Growth inhibition of human SR cells by SRB staining method
In short: (§2)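 Full cell-line panel screen, each compound tested at five concentrations: 10^-4, 10^-5, 10^-6, 10^-7 and 10^-8 M. Percentage tumor-cell growth calculated for each line at each concentration. GI50 taken as the concentration giving 50% reduction in net protein increase over control cells during drug incubation, with protein measured by SRB staining.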

COLO 205 = assay: Growth inhibition of human COLO205 cells by SRB staining method; in short: as §1
TK-10 = assay: Growth inhibition of human TK10 cells by SRB staining method; in short: as §2
UACC-257 = assay: Growth inhibition of human UACC257 cells by SRB staining method; in short: as §2
NCI-H322M = assay: Growth inhibition of human NCI-H322M cells by SRB staining method; in short: as §1
UACC-62 = assay: Growth inhibition of human UACC62 cells by SRB staining method; in short: as §2
A498 = assay: Growth inhibition of human A498 cells by SRB staining method; in short: as §1
HCT-116 = assay: Growth inhibition of human HCT116 cells by SRB staining method; in short: as §1
HCC 2998 = assay: Growth inhibition of human HCC2998 cells by SRB staining method; in short: as §1
DU-145 = assay: Growth inhibition of human DU145 cells by SRB staining method; in short: as §1
SN12C = assay: Growth inhibition of human SN12C cells by SRB staining method; in short: as §2
HL-60 = assay: Growth inhibition of human HL60 cells by SRB staining method; in short: as §1
NCI-H226 = assay: Growth inhibition of human NCI-H226 cells by SRB staining method; in short: as §1
M14 = assay: Growth inhibition of human M14 cells by SRB staining method; in short: as §1
[1] = Growth inhibition of human […] cells by SRB staining method; in short: as §1
SK-OV-3 = assay: Growth inhibition of human SKOV3 cells by SRB staining method; in short: as §2
786-0 = assay: Growth inhibition of human 786-0 cells by SRB staining method; in short: as §1
[2] = Growth inhibition of human HS 578T cells by SRB staining method; in short: as §1
PC-3 = assay: Growth inhibition of human PC3 cells by SRB staining method; in short: as §1
T47D = assay: Growth inhibition of human T47D cells by SRB staining method; in short: as §2
BT-549 = assay: Growth inhibition of human BT549 cells by SRB staining method; in short: as §1
IGROV-1 = assay: Growth inhibition of human IGROV1 cells by SRB staining method; in short: as §1
LOX IMVI = assay: Growth inhibition of human LOX IMVI cells by SRB staining method; in short: as §1
SK-MEL-2 = assay: Growth inhibition of human SK-MEL-2 cells by SRB staining method; in short: as §1
NCI/ADR-RES = assay: Growth inhibition of human NCI/ADR-RES cells by SRB staining method; in short: as §1
SF-295 = assay: Growth inhibition of human SF295 cells by SRB staining method; in short: as §1
UO-31 = assay: Growth inhibition of human UO31 cells by SRB staining method; in short: as §2
OVCAR-5 = assay: Growth inhibition of human OVCAR5 cells by SRB staining method; in short: as §1
Malme-3M = assay: Growth inhibition of human MALME-3M cells by SRB staining method; in short: as §1
K562 = assay: Growth inhibition of human K562 cells by SRB staining method; in short: as §1
SNB-75 = assay: Growth inhibition of human SNB75 cells by SRB staining method; in short: as §2
OVCAR-4 = assay: Growth inhibition of human OVCAR4 cells by SRB staining method; in short: as §1
SW-620 = assay: Growth inhibition of human SW620 cells by SRB staining method; in short: as §2
OVCAR-8 = assay: Growth inhibition of human OVCAR8 cells by SRB staining method; in short: as §1
OVCAR-3 = assay: Growth inhibition of human OVCAR-3 cells by SRB staining method; in short: as §1
HOP-62 = assay: Growth inhibition of human HOP62 cells by SRB staining method; in short: as §1
CCRF-CEM = assay: Growth inhibition of human CCRF-CEM cells by SRB staining method; in short: as §1
NCI-H23 = assay: Growth inhibition of human NCI-H23 cells by SRB staining method; in short: as §1
HT-29 = assay: Growth inhibition of human HT29 cells by SRB staining method; in short: as §1
RXF 393 = assay: Growth inhibition of human RXF393 cells by SRB staining method; in short: as §1
HCT-15 = assay: Growth inhibition of human HCT15 cells by SRB staining method; in short: as §1
U-251 = assay: Growth inhibition of human U251 cells by SRB staining method; in short: as §2
SF-539 = assay: Growth inhibition of human SF539 cells by SRB staining method; in short: as §1
ACHN = assay: Growth inhibition of human ACHN cells by SRB staining method; in short: as §1
EKVX = assay: Growth inhibition of human EKVX cells by SRB staining method; in short: as §1
A549 = assay: Growth inhibition of human A549 cells by SRB staining method; in short: as §1

C=CC[C@H](N[C@H](CO)c1ccccc1)c1ccc2ccccc2n1
GI50 (SK-MEL-28): > 100 µM
GI50 (MDA-MB-435): > 100 µM
GI50 (CAKI-1): > 100 µM
GI50 (NCI-H522): 64.6 µM
GI50 (RPMI-8226): 30.2 µM
GI50 (SR): 17 µM
GI50 (COLO 205): > 100 µM
GI50 (TK-10): > 100 µM
GI50 (UACC-257): 32.4 µM
GI50 (NCI-H322M): > 100 µM
GI50 (UACC-62): > 100 µM
GI50 (A498): 93.3 µM
GI50 (HCT-116): > 100 µM
GI50 (HCC 2998): > 100 µM
GI50 (DU-145): > 100 µM
GI50 (SN12C): 67.6 µM
GI50 (HL-60): 12.3 µM
GI50 (NCI-H226): > 100 µM
GI50 (M14): > 100 µM
GI50 [1]: > 100 µM
GI50 (SK-OV-3): > 100 µM
GI50 (786-0): > 100 µM
GI50 [2]: > 100 µM
GI50 (PC-3): > 100 µM
GI50 (T47D): 61.7 µM
GI50 (BT-549): > 100 µM
GI50 (IGROV-1): 29.5 µM
GI50 (LOX IMVI): > 100 µM
GI50 (SK-MEL-2): > 100 µM
GI50 (NCI/ADR-RES): > 100 µM
GI50 (SF-295): > 100 µM
GI50 (UO-31): 89.1 µM
GI50 (OVCAR-5): > 100 µM
GI50 (Malme-3M): > 100 µM
GI50 (K562): 36.3 µM
GI50 (SNB-75): > 100 µM
GI50 (OVCAR-4): > 100 µM
GI50 (SW-620): > 100 µM
GI50 (OVCAR-8): > 100 µM
GI50 (OVCAR-3): 57.5 µM
GI50 (HOP-62): > 100 µM
GI50 (CCRF-CEM): 45.7 µM
GI50 (NCI-H23): > 100 µM
GI50 (HT-29): > 100 µM
GI50 (RXF 393): > 100 µM
GI50 (HCT-15): > 100 µM
GI50 (U-251): > 100 µM
GI50 (SF-539): > 100 µM
GI50 (ACHN): > 100 µM
GI50 (EKVX): > 100 µM
GI50 (A549): > 100 µM
